Screens from PubChem.
Xi reactivation – reactivates the inactive X chromosome in mouse fibroblasts | XiGFP mouse fibroblasts, % GFP-positive cells imaging, 3 d; cells co-treated with 5-aza-dC sensitizer; scaled so ellipticine positive control = 100% | activation, % at 7.58 µM | hit rate 0.055% among 360,000 | AID 743238;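 active means mean normalized replicate activation at least 10% and every replicate at or above 10%; inconclusive means only one of the two criteria met; inactive means mean below 10% and not all replicates reach 10%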;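 further: 0% = median of on-plate neutral control wells and 100% = ellipticine 6 µM median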
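Schedule: 3 d treatment, 15 min room-temperature fixation; system: 68-5-11 XiGFP fibroblast line; buffer or medium: DMEM plus 5-aza-dC sensitizer; control set: ellipticine 6 µM positive control; compound: one concentration, pinned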
DENV2 CPE rescue – inhibitors of DENV2 cytopathic effect; DENV2-infected cells, cytopathic effect rescue, plate reader; hit rate 1.7% among 350,000; CPE inhibition, % at 9.99 µM; AID 651640; in the data active means CPE inhibition above about 20%, passing the limit was not always enough; inconclusive means no clear call, values can overlap the other calls; tested in BHK-21 cells;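 further: 0% = median of neutral control wells and 100% = median of positive control wells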
Casp6 inh – inhibitors of human caspase-6; P55212; purified caspase-6, Z-VEID-R110 cleavage fluorescence; inhibition, % at 12.5 µM; hit rate 0.53% among 350,000; AID 686996;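 active means mean inhibition across replicates at least about 35%, with every replicate also reaching that limit, limit read from the data; inconclusive means only one of the two criteria met; inactive means neither criterion met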;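 further: 0% = median of neutral control wells and 100% = no fluorescence left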
Target sequence (P55212 24-179 limits assumed): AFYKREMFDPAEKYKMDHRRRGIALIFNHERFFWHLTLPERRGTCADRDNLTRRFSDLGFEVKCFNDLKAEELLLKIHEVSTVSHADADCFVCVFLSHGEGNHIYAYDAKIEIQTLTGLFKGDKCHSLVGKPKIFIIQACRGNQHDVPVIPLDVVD
Target sequence (P55212 194-293 limits assumed): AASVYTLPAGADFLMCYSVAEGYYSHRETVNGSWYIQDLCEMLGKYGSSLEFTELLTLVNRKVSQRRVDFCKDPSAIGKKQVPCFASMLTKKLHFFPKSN
CaV13 FRET inh – Disruptors of the CACNA1D IQ motif to Ca2+-dependent inactivation inhibitor domain association, primary screening, Förster resonance energy transfer in intact living … | AID 743397 | hit rate 0.098% among 340,000 | HEK cells, CFP/YFP FRET ICDI-IQ, plate reader, 10 min; percent FRET-ratio fall versus neutral wells | inhibition, % at 12.3 µM;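 active means mean replicate inhibition of at least 30% and at least 1% of replicates passing that level; inconclusive means only one of the two criteria is met; inactive means neither criterion is met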;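 further: 0% = median of the neutral control wells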
FN deposit inh – fibronectin deposition inhibition | hit rate 0.086% among 350,000 | AID 743247 | AH1F fibroblasts, Alexa488-fibronectin deposition fluorescence, overnight | inhibition, % at 12.6 µM;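 active means mean inhibition across replicates of 30% or more, regardless of how many single replicates reach that level; inconclusive means mean under 30% yet at least half of replicates reach 30%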;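 further: positive control wells lacked labelled fibronectin entirely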
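material = AH1F fibroblast monolayer depositing Alexa488-labelled fibronectin into matrix | amount = 10000 AH1F cells/well | buffer or medium = DMEM plus 2% serum, read in PBS | incubation = 1 h cell adhesion before compound, then overnight fibronectin incubation | detection = fluorescence at 485 nm excitation, 525 nm emission | evaluation = percent inhibition as loss of matrix-bound fibronectin fluorescence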
Numbers without * were called inactive; ? = inconclusive; . = no result given; ! = not active in a repeat. In the library only some 2% were active in any assay of this set; here they are far more common.

SMILES	Xi reactivation	DENV2 CPE rescue	Casp6 inh	CaV13 FRET inh	FN deposit inh
Cc1sc2ncnc(N3CCC(C(=O)Nc4ccc(Cl)cc4Cl)CC3)c2c1C	0	30*	-1	-6	6
COc1cccc(OCCCN2CCC(C(O)(c3ccccc3)c3ccccc3)CC2)c1	0	-5	2	-7	-2
COc1ccc2c3c([nH]c2c1)[C@@H](CO)N(Cc1ccccc1F)CC31CCN(C(=O)C2CC2)CC1	0	4	2	.	1
COc1ccc(-c2nc3ccc(C)cn3c2Cc2cccc(F)c2)cc1OC	0	33*	1	-10	3
C[C@@H]1CN([C@H](C)CO)C(=O)Cc2cc(NS(=O)(=O)c3ccc(Cl)cc3)ccc2O[C@@H]1CN(C)CC1CCCCC1	0	49*	4	.	.
COc1ccccc1C(CNC(=O)COc1cc(C)ccc1Cl)N1CCCC1 (stereo not drawn)	0	-2	-60	-6	-4
CCN(CC)CC(=O)N1CCCC(N2CCN(c3cccc(C(F)(F)F)c3)CC2)C1 (stereo not drawn)	0	30*	-12	-5	-5
CC1CCN(S(=O)(=O)c2ccc3c(c2)C(Cl)(Cl)C(=O)N3)CC1	2	-1	69*	-9	12
O=C(Nc1ccc2c(c1)OCCO2)C(c1ccnc2ccccc12)n1c(=O)c(-c2ccco2)nc2ccccc21 (stereo not drawn)	0	50*	2	-9	9
C[C@@H]1CN([C@H](C)CO)C(=O)c2cc(NS(=O)(=O)c3cn(C)cn3)ccc2O[C@@H](C)CCCCO[C@@H]1CN(C)C(=O)CCCN(C)C	0	-7	36*	.	.
CCOC(=O)c1nn(-c2ccc(OC)cc2)c(=O)c2c(N)scc12	.	.	45*	-7	.
CN(C)CC(=O)N[C@H]1CC[C@H](CCNC(=O)C2CCCC2)O[C@H]1CO	0	27*	-19	.	.
CCCCNc1c(-c2ccc(-c3cccc(Cl)c3)cc2)nc2ccc(Cl)cn12	0	59*	-1	-6	-8
CCCNC(=O)C[C@H]1CC[C@@H]2[C@H](COc3ccc(NC(=O)Cc4ccccc4)cc3C(=O)N2C)O1	0	-1	-1	.	2
CC(=O)N(C)C[C@@H]1Oc2cc(-c3ccncc3)ccc2S(=O)(=O)N([C@H](C)CO)C[C@@H]1C	0	29*	1	.	4
COc1ccc2c3c(n(C)c2c1)[C@H](CO)N(C(=O)c1ccncc1)CC31CN(S(C)(=O)=O)C1	0	?	.	.	.
O=C(C1CCCCC1)N1C[C@H](O)[C@@H](n2cc(C3CC3)nn2)C[C@@H]1c1ccccc1	0	86*	1	-10	-7
O=C(O)c1cccc(Nc2ccnc(Nc3cccc(C(=O)O)c3)n2)c1	0	-3	35*	-20	2
O=C1C=CC(=O)N1c1ccccn1	0	9	1	-6	.
CO[C@@H]1CN(C)C(=O)c2ccc(NC(=O)c3ccccc3F)cc2OC[C@@H](C)N(C(=O)c2ccccc2F)C[C@@H]1C	0	7	.	.	0
c1csc(C2Nc3ccccc3-c3nc4ccccc4n32)c1 (stereo not drawn)	0	.	.	-2	-7
COc1cccc(S(=O)(=O)N(C)C[C@H]2Oc3ncc(C#CCN(C)C)cc3C(=O)N([C@@H](C)CO)C[C@H]2C)c1	0	8	-12	.	.
O=C(Nc1cccc(Cl)c1)N[C@H]1CC[C@@H](CCNC(=O)C2CCOCC2)O[C@@H]1CO	0	?	-2	.	.
N#C[C@@H]1[C@@H](c2ccc(-c3cccc(F)c3)cc2)[C@H](CO)N1c1nc(-c2ccccc2)cs1	0	90*	0	.	-1
COc1ccc(S(=O)(=O)O)cc1P(=O)(c1ccccc1)c1ccccc1	0	-2	-2	-3	1
SMILES	Xi reactivation	DENV2 CPE rescue	Casp6 inh	CaV13 FRET inh	FN deposit inh
C[C@H]1CCCCO[C@H](CN(C)S(=O)(=O)c2ccccc2)[C@@H](C)CN([C@@H](C)CO)C(=O)c2cc(NC(=O)CCCN(C)C)ccc2O1	0	41*	-2	.	4
C[C@H](CO)N1C[C@H](C)[C@H](CN(C)C(=O)Nc2ccc(-c3ccccc3)cc2)OCc2ccccc2-c2c(n(C)c3ccccc23)C1=O	1	88*	1	.	-2
O=C1NC(=Nc2ccccc2Cl)S/C1=C\c1cccc([N+](=O)[O-])c1O	0	-2	39*	-15	2
CC(=O)NC(Cc1ccccc1)C(=O)O (stereo not drawn)	.	56*	-1	.	.
COc1ccccc1Nc1ccc2c(O)cc(S(=O)(=O)O)cc2c1	0	?	88*	-6	18
COc1ccc(CN(C)C[C@@H]2OCCCC[C@H](C)Oc3ccc(NC(=O)Nc4ccccc4)cc3C(=O)N([C@H](C)CO)C[C@H]2C)cc1	0	39*	.	.	9
CCOc1ccc(CCNC(=O)C2CC=CCC2C(=O)OC(C)C)cc1OCC (stereo not drawn)	0	-5	.	-20	-10
CC(C)NC(=O)N(C)C[C@H]1Oc2ccc(N(C)C)cc2C(=O)N(C)C[C@H]1C	0	.	.	.	-13
CC(C)NC(=O)N1[C@H](CO)[C@H](c2ccc(-c3ccc(F)cc3)cc2)[C@@H]1C#N	0	35*	3	.	-8
CC(=O)OCO/N=[N+](\[O-])N1CCCC1	.	24*	1	.	.
N#Cc1ccc(-c2nc3ccc(Br)cn3c2Cc2ccccc2C(F)(F)F)cc1	0	5	-4	-11	15
COc1cccc(C(=O)Nc2ccc3c(c2)C(=O)N(C)C[C@H](OC)[C@@H](C)CN(C(C)=O)[C@H](C)CO3)c1	0	64*	0	.	-3
C[C@@H]1CN([C@@H](C)CO)C(=O)c2cccc(NS(C)(=O)=O)c2O[C@H]1CN(C)C(=O)Nc1ccc2c(c1)OCO2	0	-13	1	.	.
O=c1cc(-c2ccc(O)cc2)oc2cc(O)c(C3OC(CO)C(O)C(O)C3O)c(O)c12 (stereo not drawn)	.	?	37*	.	.
C[C@@H]1CN([C@@H](C)CO)C(=O)c2cc(C#C[C@@H](C)O)cnc2O[C@H]1CN(C)C(=O)Cc1ccncc1	1	-2	0	.	1
Cc1c(C=O)c2ccccn2c1C(=O)c1ccccc1Cl	0	-3	0	-3	6
